Sampled rows, rich in hits. Any-hit rate of the full collection: about 4.6%.
TAAR1 antagonist: human TAAR1 antagonism; Q96RJ0; CHO RD-HGA16 TAAR1, Fluo-8 calcium fluorescence, antagonist; inhibition, % at 3 µM; 1.5% of 360,000 active; AID 624466;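 active means inhibition above a per-plate cutoff, the mean inhibition of test compounds on that plate plus 3 SD, cut at about 49% in these data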
Target sequence (Q96RJ0 whole entry, looked up): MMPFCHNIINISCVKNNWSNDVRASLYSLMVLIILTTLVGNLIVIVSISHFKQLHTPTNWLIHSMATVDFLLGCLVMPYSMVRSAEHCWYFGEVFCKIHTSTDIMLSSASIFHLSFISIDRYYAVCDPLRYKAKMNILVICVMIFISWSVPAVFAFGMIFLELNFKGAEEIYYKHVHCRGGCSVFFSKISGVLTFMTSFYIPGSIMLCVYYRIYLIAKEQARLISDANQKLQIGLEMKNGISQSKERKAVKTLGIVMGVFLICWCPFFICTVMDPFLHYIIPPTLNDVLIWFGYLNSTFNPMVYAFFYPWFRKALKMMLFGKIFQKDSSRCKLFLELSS
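Test system: CHO RD-HGA16 cells bearing hTAAR1 | Reagent: β-PEA, EC80 | Compound dosing: 3 µM, single point | Schedule: Dye loading 75 min at 37 °C, then 30 min room temperature | Signal: Calcium fluorescence with Fluo-8 | Evaluation: Percent inhibition of PEA-evoked calcium signal, max/basal emission ratio | Control set: DMSO-only wells and EC80 β-PEA-stimulated wells | Repeats: Singlicate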
TAAR1 agonist: human TAAR1 agonism | AID 624467 | activation, % at 3 µM | Q96RJ0 | CHO RD-HGA16 TAAR1, Fluo-8 calcium fluorescence; vehicle wells 0%, saturating PEA agonist 100% | 0.99% of 360,000 active;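 active means activation above the mean activation of all test compounds in the run plus 3 SD, cut at about 38% in these data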
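System: CHO-derived RD-HGA16 cells with stable Gα16 and human TAAR1. Times: 17-24 h plating, Fluo-8 75 min 37 °C, 30 min RT. Measured by: calcium-sensitive Fluo-8 signal, excitation 470-495, emission 515-575 nm. Read-out basis: % activation relative to PEA EC100 response. Control set: DMSO and PEA EC100. Repeats: no replicates (n 1).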
GPR7 antagonist: human neuropeptides B/W receptor 1 antagonism | P48145 | GPR7-expressing cells, fluorescence antagonist assay | inhibition, % at 4.4 µM | 1.1% of 290,000 active; in the data active means inhibition above about 16%, passing the limit was not always enough;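 further: cells stimulated with the agonist NPW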
OX1R antag-1: antagonists of human orexin 1 receptor. inhibition, % at 5 µM. O43613. CHO/OX1R cells, Fluo-8 calcium fluorescence, orexin A. 0.43% of 330,000 active;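 active means inhibition above its plate's threshold, mean inhibition of all tested compounds on the plate plus 3 SD, cut at about 37% in these data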
Target sequence (O43613 whole entry, looked up): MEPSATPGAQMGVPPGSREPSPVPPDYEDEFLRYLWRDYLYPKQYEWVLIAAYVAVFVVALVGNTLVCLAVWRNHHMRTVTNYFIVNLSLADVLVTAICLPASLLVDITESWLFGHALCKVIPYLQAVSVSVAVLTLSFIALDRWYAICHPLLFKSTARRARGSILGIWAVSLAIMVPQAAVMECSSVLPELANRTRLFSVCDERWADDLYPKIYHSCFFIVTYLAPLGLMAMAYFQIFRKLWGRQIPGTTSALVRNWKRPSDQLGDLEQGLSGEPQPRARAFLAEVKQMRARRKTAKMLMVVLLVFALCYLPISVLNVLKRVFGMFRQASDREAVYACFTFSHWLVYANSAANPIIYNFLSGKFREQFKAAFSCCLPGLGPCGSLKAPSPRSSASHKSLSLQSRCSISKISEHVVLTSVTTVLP
CHO parental Ca: signal in parental CHO cells, OX1R antagonist counter-screen. parental CHO-K1, ATP-induced calcium, Fluo-8 fluorescence. inhibition, % at 5.6 µM. 0.63% of 330,000 active. AID 463079;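 active means inhibition above that plate's mean sample inhibition plus 3 SD, cut at about 26% in these data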
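Material – parental CHO cells · Reagent – ATP stimulus · Compound – single nominal dose of 5.6 µM per compound · Detection – Fluo-8 fluorescence · Read-out basis – percent inhibition of calcium signal · Controls – ATP-challenged DMSO wells low, unchallenged DMSO wells high · Repeats – no replicates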
OX1R antag-2: blocks the human orexin 1 receptor; O43613; OX1R-expressing cells, FRET antagonist read-out; inhibition, % at 6.6 µM; 1.8% of 330,000 active; AID 485270; in the data active means inhibition mostly above about 38%, no sharp cut-off; inactive means mostly below about 40%
Each line names hits and unclear results; the compound was inactive in the other large screens.

CC(=O)c1ccc(NC(=O)c2cc(CC(C)C)on2)cc1	CHO parental Ca 35.6
O=C(CSc1nc(-c2ccc(F)cc2)cs1)NCC1CCCO1 (centres undefined)	none (no result: GPR7 antagonist)
O=C(Nc1ccccc1)c1ccc(-c2ccccc2)s1	TAAR1 agonist 37.6
COc1c(O)ccc(C2NC(=O)NC(C)=C2C(=O)Nc2ccccc2C)c1[N+](=O)[O-] (centres undefined)	none
CCOC(=O)c1cc([N+](=O)[O-])sc1NC(=O)CC	OX1R antag-2 61
O=C(Nc1ccc(Cl)cc1)C1CCCCN1S(=O)(=O)c1ccccc1 (centres undefined)	OX1R antag-2 28 (no result: GPR7 antagonist)
Cc1nc2cc(C)c(C)cc2o1	none (no result: GPR7 antagonist, OX1R antag-1, CHO parental Ca, OX1R antag-2)
O=C(O)CSCC(=O)N1CCN(c2ncnc3scc(-c4ccccc4)c23)CC1	none
O=S(=O)(NCc1csc(-c2cccnc2)n1)c1ccc2c(c1)OCCO2	OX1R antag-2 71.7
Cc1csc(NC(=O)C2CCCO2)n1 (centres undefined)	GPR7 antagonist 14.3
O=C(NCc1cccc2[nH]ccc12)C1CCC(=O)N(CCc2ccc(Cl)cc2)C1 (centres undefined)	none
Cc1cccc(OCC(=O)Nc2ccccc2N2CCCCC2)c1	none
Cc1ccc(C(=O)N2CCN=C2SCc2ccc([N+](=O)[O-])cc2)cc1C	none
COc1ccc(/C=C2/SC(=O)N(CCC(=O)Nc3ccc(C)cc3)C2=O)cc1OC	none
CC(=O)c1cccc(NC(=O)CN(C)S(=O)(=O)c2cccc3nsnc23)c1	OX1R antag-2 44.2
COC(=O)C1=CN(c2ccc(C(C)(C)C)cc2)C(N)=C(C#N)C1c1cccc2ccccc12 (centres undefined)	none (no result: GPR7 antagonist, OX1R antag-1, CHO parental Ca, OX1R antag-2)
CC(=O)c1c(C)nc2nonc2c1N	OX1R antag-2 76.1
O=Nc1c(O)n(Cc2ccc(Cl)c(Cl)c2)c2ccccc12	CHO parental Ca 38
CC(C)(C)c1ccc(OCc2ccc(C(=O)N/N=C/c3ccc(O)c(O)c3)cc2)cc1	TAAR1 antagonist 53
Cc1cc(C(=O)Cn2cncn2)c(C)n1CCc1ccc(F)cc1	none
CCc1cc2cccc(C)c2nc1SCC(=O)NNC(=O)c1ccco1	OX1R antag-2 70
O=[N+]([O-])c1ccc(-c2nnc3n2CCCCC3)cc1	OX1R antag-2 32
CCCCC(=O)Nc1cccc(-c2ccc3nncn3n2)c1	none
COCCn1c(=O)sc2ccccc2c1=O	none
CC(=O)N(C)c1ccc(NC(=O)CCN2C(=O)c3ccccc3C2=O)cc1	none
Cc1nnc(SCC(=O)Nc2ccc(S(N)(=O)=O)cc2)n(N)c1=O	none (no result: GPR7 antagonist)
Cc1ccc(N(CC(=O)NC2CCCC2)C(=O)CNC(=O)c2cccs2)cc1C	none
COc1ccc(C(c2nnnn2C2CCCC2)N2CCc3ccccc3C2)cc1OC (centres undefined)	GPR7 antagonist 22 (no result: OX1R antag-1, CHO parental Ca, OX1R antag-2)
CN(CCOC(=O)/C=C/c1ccccc1)C(C)(C)C	none
C=CC[C@@H](CC(=O)N(CCO)Cc1ccccc1)C(=O)N[C@H](COC(=O)[C@@H](CC=C)Cc1ccc(F)cc1)Cc1c[nH]c2ccccc12	TAAR1 antagonist 58.7 (no result: GPR7 antagonist)
C/C(=N\N1CCN(c2ccc(Cl)cc2)CC1)c1cccc([N+](=O)[O-])c1	none
CCN1/C(=C\C=C(C(C)=O)C(C)=O)Sc2ccccc21	none
CCOC(=O)N1CCN(C(=S)Nc2cc(S(=O)(=O)N3CCOCC3)ccc2Cl)CC1	none
CCN(CC)S(=O)(=O)c1ccc(-c2ccc(S(=O)(=O)N(CC)CC)cc2)cc1	CHO parental Ca 40.7
COc1ccc(CN(C)C(=O)c2ccc(Oc3ccccc3)cc2)cc1F	none
O=C(CSc1nnc(-c2ccc(F)cc2)o1)NC1CCCC1	none (no result: OX1R antag-1, CHO parental Ca, OX1R antag-2)
Cc1c(C(c2ccc(N(C)C)cc2)c2c(C)n(C)n(-c3ccccc3)c2=O)c(=O)n(-c2ccccc2)n1C	OX1R antag-2 71
COc1ccccc1C(=O)NC(=S)Nc1cccnc1Cl	OX1R antag-2 47.5
COCCCN1C(=O)C(CC(=O)NC2CCCC2)CC(C(=O)N(C(C)C)C(C)C)=C1C (centres undefined)	none (no result: GPR7 antagonist, OX1R antag-1, CHO parental Ca, OX1R antag-2)
COc1cccc(NC(=O)C2CCC(CNS(=O)(=O)c3cccs3)CC2)c1 (centres undefined)	none
CCN1C(=O)[C@H]2[C@@H](c3ccc(C)cc3)N3C(=O)N(c4cccc(F)c4)C(=O)[C@@]3(Cc3ccc(Cl)cc3)[C@H]2C1=O	OX1R antag-2 56 (no result: GPR7 antagonist)
CCC(C(=O)NCCCN1CCCCCC1)n1nc(C)c2sc3ccccc3c2c1=O (centres undefined)	none
CC(=O)Nc1ccc(NC(=O)c2cc([N+](=O)[O-])cc([N+](=O)[O-])c2)cc1	OX1R antag-2 57.5
Cc1c(-c2ccc(O)cc2)nc2nc(-c3ccccc3)c(-c3ccccc3)nn12	OX1R antag-1 99, CHO parental Ca 90 (no result: TAAR1 antagonist, TAAR1 agonist)
CCc1cccc(C)c1NC(=O)CSc1ncn[nH]1	CHO parental Ca 29.1
COC(=O)C(Cc1ccc(OC(=O)c2ccccc2C)cc1)N1Cc2ccccc2C1=O (centres undefined)	TAAR1 antagonist 52
CCN(C(=O)Cn1nnc(-c2ccccc2)n1)C1CCS(=O)(=O)C1 (centres undefined)	none (no result: GPR7 antagonist)
O=C(NCCc1ccccc1)c1ccc(NC(=O)C2CCCCC2)cc1	TAAR1 antagonist 49 (no result: GPR7 antagonist, OX1R antag-1, CHO parental Ca, OX1R antag-2)
C#Cc1cccc(Nc2nc(NCc3ccccc3OC)nc3ccsc23)c1	TAAR1 antagonist 52 (no result: GPR7 antagonist, OX1R antag-1, CHO parental Ca, OX1R antag-2)
CCC(=O)NC(c1cc(Cl)c2ccccc2c1O)C1CC1 (centres undefined)	OX1R antag-2 63 (no result: GPR7 antagonist)
Cc1ccnc(NC(=O)c2cc(S(=O)(=O)NCc3ccccc3)ccc2C)c1	none (no result: GPR7 antagonist)
O=C(O)c1ccc(Nc2ccc([N+](=O)[O-])c3nonc23)cc1	none (no result: OX1R antag-1, CHO parental Ca, OX1R antag-2)
O=C(CSc1nc(-c2ccccc2)nn1C(=O)c1ccccc1)Nc1cccc([N+](=O)[O-])c1	none
O=C(N/N=C/c1ccc([N+](=O)[O-])o1)C(=O)Nc1ccc(C(=O)O)cc1	none
CCOC(=O)c1sc(C)c2c(=O)n(CC)nnc12	OX1R antag-2 63.1
CCOc1ccc(S(=O)(=O)/N=C(/Nc2ccc(S(N)(=O)=O)cc2)c2ccccc2)cc1	none (no result: GPR7 antagonist)
O=C(Nc1cccnc1)Nc1ccc(F)c(Cl)c1	TAAR1 agonist 51

High-throughput results (PubChem)
